DDE Tn7 FP inh: inhibitors of Tn7 peptide binding to fibrin DD(E), primary screen, biochemical, fluorescence polarization, human fibrin, Tn7 probe. AID 720508, 2013. FP displacement of FITC-Tn7 peptide from fibrin DD(E); 0% = median of compound wells per plate. 370,000 compounds, 0.13% hits. Fibrinogen beta chain (Homo sapiens), P02675. inhibition, % at 8.3 µM;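 active means inhibition above the mean of compounds falling within the control limits plus 3 SD of them, cut at about 14% in these data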;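 further: 0% = plate median of compound wells and 100% = 10 µM Aha-Tn7 peptide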
Target sequence (P02675 whole entry, looked up): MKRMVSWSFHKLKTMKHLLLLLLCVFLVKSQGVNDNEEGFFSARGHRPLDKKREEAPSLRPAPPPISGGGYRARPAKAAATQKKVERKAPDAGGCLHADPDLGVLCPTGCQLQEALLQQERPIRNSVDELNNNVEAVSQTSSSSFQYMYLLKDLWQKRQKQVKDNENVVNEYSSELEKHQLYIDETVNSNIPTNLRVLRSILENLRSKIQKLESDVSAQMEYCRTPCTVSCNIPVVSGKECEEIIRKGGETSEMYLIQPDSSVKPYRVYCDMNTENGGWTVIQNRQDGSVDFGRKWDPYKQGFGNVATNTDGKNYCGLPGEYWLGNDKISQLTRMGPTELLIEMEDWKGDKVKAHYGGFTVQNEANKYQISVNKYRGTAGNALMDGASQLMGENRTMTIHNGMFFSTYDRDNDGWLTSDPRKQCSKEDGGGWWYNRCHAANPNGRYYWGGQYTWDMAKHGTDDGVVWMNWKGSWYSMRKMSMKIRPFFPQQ
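Assay system: Fibrin-DD(E) protein isolated from polymerized human fibrin clots; read-out basis: percent inhibition; medium: Tris/NaCl/CaCl2 buffer, pH 7.8; signal: FP measurement; incubation: 10 min plus 3 h, room temperature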
CAL PDZ FP-1: untagged CAL PDZ binding inhibitors, primary screen, biochemical, fluorescence polarization, HTS. Golgi-associated PDZ and coiled-coil motif-containing protein (Homo sapiens), Q9HD26. purified CAL PDZ, TMR-peptide fluorescence polarization, 1 h. inhibition, % at 24.9 µM. 300,000 compounds, 0.92% hits. AID 602252, 2012;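 active means mean inhibition of at least 30% with at least half of replicates also reaching 30%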;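 further: 0% = DMSO neutral control and 100% = excess unlabeled competitor peptide PRC23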
CAL PDZ FP-2: CAL PDZ peptide-binding inhibitors, primary screen, biochemical, fluorescence polarization, Cer-tagged CAL PDZ, HTS. 330,000 compounds, 0.02% hits. purified CAL PDZ, TMR-peptide fluorescence polarization, 1 h. inhibition, % at 20 µM;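 active means highest replicate inhibition of at least 40%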;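 further: plate controls were DMSO neutral control wells for no effect and unlabeled competitor peptide control wells for full effect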
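Material: tagged CAL PDZ domain; buffer or medium: 25 mM sodium phosphate pH 7.4, 150 mM NaCl, TCEP, IgG, Thesit; compound dosing: single point, 20 µM; schedule: 1 h incubation at room temperature before polarization reading; measured by: FP readout, S and P plane fluorescence; read-out basis: percent inhibition from loss of millipolarization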
Tn6 DDE FP: inhibitors of Tn6 peptide binding to fibrin DD(E), primary screen, biochemical, fluorescence polarization, human fibrin, Tn6 probe | Fibrinogen beta chain (Homo sapiens), P02675 | Fibrin DD(E) TRITC-Tn6 fluorescence polarization displacement | inhibition, % at 8.3 µM | 370,000 compounds, 0.21% hits | AID 720509, 2013;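 active means inhibition above a per-campaign cutoff: mean of compounds within control limits plus 3 SD, cut at about 15% in these data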;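 further: 0% = median of all compound wells on the plate and 100% = blocking peptide control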
Arrestin-AP2 inh: inhibitors of beta-arrestin/AP2 binding, primary screen, biochemical, GPCR trafficking, flow cytometry; FITC-arrestin peptide / GST-AP2 beads; AP2 beta2 appendage carries R879A mutation; inhibition, % at 10 µM; 340,000 compounds, 0.31% hits; AID 504490, 2011;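 active means inhibition above a set limit, near 3 SD of compounds lacking own fluorescence, cut at about 54% in these data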;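 further: plate controls were DMSO wells for no effect and 5 µM unlabelled arrestin peptide for full effect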
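System: GST-AP2 R879A glutathione beads | Also added: FITC-arrestin peptide, 50 nM | Times: 12 min plus 1 h, RT | Signal: Bead flow cytometry, FITC channel | Buffer or medium: PBS with 0.05% Tween 20 and 0.1% BSA | Read-out basis: Percent drop in bead-associated FITC signal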
DDE Tn7 confirm: inhibitors of Tn7 peptide binding to fibrin DD(E), confirmation, biochemical, fluorescence polarization, human fibrin, Tn7 probe | shares compounds with DDE Tn7 FP inh | inhibition, % at 8.3 µM | FP displacement of TRITC-Tn7 peptide from DD(E); 0% set at plate's compound-well median | 460 compounds, 5% hits;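 active means inhibition above the campaign cutoff, the mean of compounds within control limits plus 3 SD, cut at about 14% in these data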;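 further: 100% = median FP of high control wells holding Aha-Tn7 inhibitor peptide; displacers lower polarization since freed probe rises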
DDE Tn7 FP ctr: counter-screen hit for Tn7 peptide-fibrin DD(E) binding disruption; shares compounds with DDE Tn7 FP inh; TRITC-Tn7 probe displacement, fluorescence polarization; inhibition, % at 8.3 µM; 460 compounds, 3% hits; AID 720633;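 active means inhibition above the cutoff, the mean of compounds lying between the control bounds plus 3 SD of those compounds, cut at about 17% in these data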;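 further: 0% = median of compound sample wells and 100% = excess unlabeled Aha-Tn7 peptide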
Starred values were filed as active, the others as inactive. Shown are actives, neighbours in structure and some others; about 1.4% of the full set was active somewhere.

How did COc1ccc(S[C@]2(C(=O)N3CCN(c4ncccn4)CC3)CC(=O)N(C(=O)C3CC3)[C@@H]2c2ccc(OC)cc2)cc1 do in these assays?
DDE Tn7 FP inh: -5; Tn6 DDE FP: -4

How did C=CCOc1ccc2c(c1)CCC1C2CCC2(C)C(O)C(O)CC12 (stereo not given) do in these assays?
DDE Tn7 FP inh: 14*; CAL PDZ FP-1: -1; CAL PDZ FP-2: 0; Tn6 DDE FP: 3; Arrestin-AP2 inh: 4; DDE Tn7 confirm: 3; DDE Tn7 FP ctr: -1

What do the screens show for `COc1cc(OC)c(CNC2CCCCCC2)cc1Br`?
DDE Tn7 FP inh: 15*; CAL PDZ FP-1: -4; CAL PDZ FP-2: -2; Tn6 DDE FP: -3; Arrestin-AP2 inh: 42; DDE Tn7 confirm: 2; DDE Tn7 FP ctr: 1

What do the screens show for `Cc1nn(CCC(=O)NNC(=O)Nc2ccccc2)c(C)c1[N+](=O)[O-]`?
DDE Tn7 FP inh: -6; Tn6 DDE FP: -2

What do the screens show for `Fc1cccc(CCN2C(=S)NC[C@@H]2Cc2ccccc2)c1`?
DDE Tn7 FP inh: 15*; CAL PDZ FP-1: -4; CAL PDZ FP-2: -1; Tn6 DDE FP: 2; Arrestin-AP2 inh: 0; DDE Tn7 confirm: 4; DDE Tn7 FP ctr: 1

How did CCOC(=O)C1CCCN(C(=O)/C(=C/c2ccco2)NC(=O)c2ccccc2)C1 (stereo not given) do in these assays?
DDE Tn7 FP inh: -7; CAL PDZ FP-2: -2; Tn6 DDE FP: 2; Arrestin-AP2 inh: 15

Results for CSc1cccc(NC(=S)Nc2ccc(F)cc2)c1 ?
DDE Tn7 FP inh: 1; CAL PDZ FP-1: 0; CAL PDZ FP-2: -1; Tn6 DDE FP: -9; Arrestin-AP2 inh: 14

What do the screens show for `COc1ccc(NC(=O)C[C@H]2C(=O)N(c3ccc(Br)cc3)C[C@@H]2c2ccc(OC)cc2)cc1`?
DDE Tn7 FP inh: 14*; Tn6 DDE FP: 9; DDE Tn7 confirm: 5; DDE Tn7 FP ctr: 0

What do the screens show for `N#Cc1cccc(CNCC(=O)N2CCC3(CC2)OCCO3)c1`?
DDE Tn7 FP inh: 10; Tn6 DDE FP: -9

How did CC(=O)N1CCN(C(=O)C(Cc2ccccc2)NC(=O)c2ccccc2)CC1 (stereo not given) do in these assays?
DDE Tn7 FP inh: 6; CAL PDZ FP-2: 0; Tn6 DDE FP: -5; Arrestin-AP2 inh: 2

What do the screens show for `CC[C@@]1(c2ccc(C)cc2)C(=O)N(C(=O)OC)N1C(=O)OC`?
DDE Tn7 FP inh: 4; Tn6 DDE FP: 10

How did CCS(=O)(=O)NCc1ccc2c(c1)cc(C)n2C do in these assays?
DDE Tn7 FP inh: 1; CAL PDZ FP-1: 2; CAL PDZ FP-2: 0; Tn6 DDE FP: 7; Arrestin-AP2 inh: 5

What do the screens show for `CNC(=O)Cn1ncc2c(C)n(Cc3ccc(C)cc3)c(C)c2c1=O`?
DDE Tn7 FP inh: 14*; CAL PDZ FP-1: -3; CAL PDZ FP-2: 0; Tn6 DDE FP: -1; Arrestin-AP2 inh: 2; DDE Tn7 confirm: -2; DDE Tn7 FP ctr: 0

How did Cc1ccc(C2CC(=O)Nc3cc4c(cc32)OCO4)o1 (stereo not given) do in these assays?
DDE Tn7 FP inh: 15*; CAL PDZ FP-1: -4; CAL PDZ FP-2: -3; Tn6 DDE FP: 14; Arrestin-AP2 inh: 7; DDE Tn7 confirm: 6; DDE Tn7 FP ctr: 3

How did COc1ccc(OC)c(S(=O)(=O)Nc2ccc(CC(=O)O)cc2)c1 do in these assays?
DDE Tn7 FP inh: 17*; CAL PDZ FP-1: 1; CAL PDZ FP-2: 0; Tn6 DDE FP: -1; Arrestin-AP2 inh: 20; DDE Tn7 confirm: 3; DDE Tn7 FP ctr: 4

Results for COC(=O)[C@]12C[C@H](CC(=O)N3CCN(C(=O)C4CC4)CC3)C(=O)N(Cc3ccc(Cl)cc3Cl)C1=C[C@H](C(C)(C)C)O[C@@H]2C ?
DDE Tn7 FP inh: -2; Tn6 DDE FP: -2

What do the screens show for `O=C(Cc1ccccc1F)Nc1nnc(-c2cccnc2)s1`?
DDE Tn7 FP inh: -4; Tn6 DDE FP: 4

What do the screens show for `Cc1cc(NS(=O)(=O)c2ccc(NC(=O)CSc3nnc(-c4cnccn4)n3-c3ccccc3)cc2)nc(C)n1`?
DDE Tn7 FP inh: -5; Tn6 DDE FP: 3

Results for O=S1(=O)c2ccc(Br)cc2OC2CCCC[C@@H]2N1Cc1ccccc1 (stereo not given in full) ?
DDE Tn7 FP inh: -6; Tn6 DDE FP: -3

Results for CC(C)CCCCCCCCc1cccc(O)c1C(=O)O ?
DDE Tn7 FP inh: -12; Tn6 DDE FP: 4

What do the screens show for `NS(=O)(=O)c1cccc(NC(=O)CSc2ncnc3ccccc23)c1`?
DDE Tn7 FP inh: -2; CAL PDZ FP-1: -2; CAL PDZ FP-2: -2; Tn6 DDE FP: -4; Arrestin-AP2 inh: -11

What do the screens show for `CCOC(=O)c1cnn(-c2ccccc2)c1-n1cccc1`?
DDE Tn7 FP inh: -3; CAL PDZ FP-1: -3; CAL PDZ FP-2: -2; Tn6 DDE FP: 4; Arrestin-AP2 inh: -4

What do the screens show for `COc1ccc(Nc2c(-c3cc4ccccc4o3)nc3nc(C)cc(C)n23)cc1`?
DDE Tn7 FP inh: 3; Tn6 DDE FP: -6

What do the screens show for `O=C1CCC/C(=N/NC(=O)c2sc3ccccc3c2Cl)C1`?
DDE Tn7 FP inh: 44*; CAL PDZ FP-1: 1; CAL PDZ FP-2: 0; Tn6 DDE FP: -2; Arrestin-AP2 inh: 37; DDE Tn7 confirm: -5; DDE Tn7 FP ctr: -5

What do the screens show for `CCOC(=O)CC[C@@H]1CC[C@]2(CCCN(Cc3cccs3)C2)O1`?
DDE Tn7 FP inh: -7; Tn6 DDE FP: -8

How did COc1cccc(OC)c1C(=O)Nc1sc2c(c1C#N)CCC2 do in these assays?
DDE Tn7 FP inh: 14*; CAL PDZ FP-1: 1; CAL PDZ FP-2: 17; Tn6 DDE FP: -2; Arrestin-AP2 inh: -14; DDE Tn7 confirm: -5; DDE Tn7 FP ctr: -9

Source: PubChem
